According to ChEMBL document CHEMBL3351630, “ent-Kaurane diterpenes from the stem bark of Annona vepretorum (Annonaceae) and cytotoxic evaluation” (Bioorg Med Chem Lett, 2014):

Assays:
[1] = tested on: PBMC; assay: Cytotoxicity against concanavalin-A stimulated human PBMC after 72 hrs by alamar blue assay; assay type: cell-based
Summary of the method: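 ConA 10 µg/mL added at culture start; compounds (0.39–25 µg/mL, DMSO) added after 24 h, 72 h incubation. Alamar blue added 24 h before end, absorbance 570/600 nm. IC50 by nonlinear regression, three independent experiments in duplicate.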

[2] = Cytotoxicity against mouse B16F10 cells after 72 hrs by alamar blue assay; assay type: functional, cell-based; settings: B16-F10, 72 h
Summary of the method: (§1)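 Tumour lines grown in RPMI-1640 with 10% FBS, 2 mM L-glutamine, gentamycin, at 37°C/5% CO2, mycoplasma-free, used in exponential growth. Alamar blue added 4 h before end, absorbance 570/600 nm. IC50 by nonlinear regression, three independent experiments in duplicate.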

[3] = tested on: K562; assay: Cytotoxicity against human K562 cells after 72 hrs by alamar blue assay; assay type: functional, cell-based; settings: K562, 72 h; summary of the method: as §1
[4] = tested on: HepG2; assay: Cytotoxicity against human HepG2 cells after 72 hrs by alamar blue assay; assay type: functional, cell-based; settings: HepG2, 72 h; summary of the method: as §1
[5] = tested on: K562; assay: Selectivity index, ratio of IC50 for concanavalin-A stimulated human PBMCs to IC50 for human K562 cells
Summary of the method: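 SI calculated as IC50 in ConA-stimulated PBMC divided by IC50 in K562, both from 72 h alamar blue assays.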

[6] = Cytotoxicity against human HL60 cells after 72 hrs by alamar blue assay; assay type: functional, cell-based; settings: HL-60, 72 h; summary of the method: as §1

SMILES	IC50 [1] [µM]	IC50 [2] [µM]	IC50 [3] [µM]	IC50 [4] [µM]	Ratio IC50 [5]	IC50 [6] [µM]
COc1cccc2c1C(=O)c1c(O)c3c(c(O)c1C2=O)C[C@@](O)(C(=O)CO)C[C@@H]3O[C@H]1C[C@H](N)[C@H](O)[C@H](C)O1 [DOXORUBICIN]	9.36	4.23	1.25	0.42	7.5	1.53
C=C1C[C@@]23CC[C@@H]4[C@](C)(C=O)[C@H](O)CC[C@@]4(C)[C@@H]2CC[C@H]1C3	23.8	69.5	8.24	51.3	2.9	32.8
C=C1C[C@@]23CC[C@@H]4C(C)(C)[C@H](OC(C)=O)CC[C@@]4(C)[C@@H]2CC[C@H]1C3	> 75.7	> 75.7	> 75.7	> 75.7		> 75.7
C=C1C[C@@]23CC[C@H]4[C@@](C)(CC[C@@H](O)[C@@]4(C)C(=O)O)[C@@H]2CC[C@H]1C3	> 78.6	> 78.6	63.5	> 78.6		76.1
C=C1C[C@@]23CC[C@@H]4C(C)(C)[C@H](O)CC[C@@]4(C)[C@@H]2CC[C@H]1C3	22.5	66.3	10.2	67.2		34.2
C=C1C[C@@]23CC[C@@H]4[C@](C)(CO)[C@H](O)CC[C@@]4(C)[C@@H]2CC[C@H]1C3	29.4	82.2	82.2	82.2		82.2
C=C1C[C@@]23CC[C@H]4[C@@](C)(CCC[C@@]4(C)C(=O)O)[C@@H]2CC[C@@H]1C3 [KAURENOIC ACID]	80.8	54.8	72.5	50.7		44.1
